Like-named read-outs stand apart in the source and are kept apart here.

Consider five compounds from article PMC6540510 (Pulmonary Circulation, 2019).

For series [1] the following is noted: tadalafil 20 mg with ritonavir 200 mg twice daily; cited from earlier work.
The conditions of series [2]: sildenafil 100 mg single dose with ritonavir 500 mg twice daily; cited from earlier work.
Series [3] is classed as in vivo. Conditions: human, plasma, 0.5 mg; for Tmax: adults with HIV. The method in brief: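 Adults with HIV on stable fixed-dose background ART for ≥6 weeks received a single oral 0.5 mg dose in the morning after a ≥10 h fast, then a further 4-h fast. Plasma was sampled at baseline and 0.5–48 h. Analysis was by HPLC-MS/MS with internal standards (LLOQ 2 µg/L). Cmax was derived non-compartmentally and summarised as geometric mean with %CV.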

Series [4] is classed as in vivo, human. Conditions: single 0.5 mg dose. The gist of the method:
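Single oral 0.5 mg dose was given fasted on top of stable background ART, with plasma sampled to 48 h and assayed by HPLC-MS/MS. AUC(0–∞) was derived non-compartmentally. ANOVA on log-transformed AUC gave LS-mean ratios versus historical healthy-volunteer data (n = 80; fed and fasted states), re-transformed, with 90% CIs.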

A short description of a further series: Safety and tolerability. The series is classed as in vivo, human. The gist of the method:
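HIV-infected adults (n = 41 treated) on stable background ART received a single fasted oral 0.5 mg dose. Treatment-emergent adverse events, vital signs, ECG and laboratory parameters were recorded. Supine and/or sitting blood pressure was measured regularly, generally at the blood-sampling times (0.5–48 h post-dose).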

For series [5] the following is noted: cited from earlier work.
For series [6] the following is noted: co-administration of ketoconazole, single 0.5 mg riociguat, 16 healthy volunteers; cited from earlier work.
The conditions of series [7]: co-administered with lopinavir and ritonavir, healthy individuals; cited from earlier work.
The conditions of series [8]: cited from earlier work. The source holds these as a separate data set.
[9] abbreviates: single 0.5 mg dose, adults with HIV.
Where [10] appears, read: single 0.5 mg dose, adults with HIV, all background regimens, total n = 41.
The mark [11] stands for this setting: single 0.5 mg dose, adults with HIV, background abacavir/dolutegravir/lamivudine (TRIUMEQ), n = 8.
Setting [12] is: single 0.5 mg dose, adults with HIV, background efavirenz/emtricitabine/tenofovir disoproxil (ATRIPLA), n = 8.
[13] abbreviates: single 0.5 mg dose, adults with HIV, background elvitegravir/cobicistat/emtricitabine/tenofovir disoproxil (STRIBILD), n = 8.
Where [14] appears, read: single 0.5 mg dose, adults with HIV, background emtricitabine/rilpivirine/tenofovir disoproxil (COMPLERA), n = 8.
Setting [15] is: single 0.5 mg dose, adults with HIV, background ritonavir-boosted triple regimen, n = 9.

As for `CN1CC(=O)N2[C@H](c3ccc4c(c3)OCO4)c3[nH]c4ccccc4c3C[C@@H]2C1=O` [tadalafil], in series [1], the “change in Cmax” value is “no change” and the “increase in single-dose exposure” value is reported as 124%.
`CCCc1nn(C)c2c(=O)[nH]c(-c3cc(S(=O)(=O)N4CCN(C)CC4)ccc3OCC)nc12` [sildenafil]: the “increase in plasma AUC” value in [2] is recorded as 11 fold.
In series [3] (oral), `COC(=O)N(C)c1c(N)nc(-c2nn(Cc3ccccc3F)c3ncccc23)nc1N` [riociguat] registered a Cmax of 14.2 to 20.4 ng/mL. For the same compound, the Tmax in series [3] (oral, median tmax, range across the five background antiretroviral groups, single 0.5 mg dose) was in the range of 1 to 1.27 h. For the same compound, the Tmax in [3] (po, tmax, single 0.5 mg oral dose, background abacavir/dolutegravir/lamivudine (TRIUMEQ), median (range), n = 8) was 1.27 h. For the same compound, in series [3] (po, tmax, single 0.5 mg oral dose, background efavirenz/emtricitabine/tenofovir disoproxil (ATRIPLA), median (range), n = 8), the Tmax worked out at 1 h. Also, the Tmax in series [3] (po, tmax, single 0.5 mg oral dose, background elvitegravir/cobicistat/emtricitabine/tenofovir disoproxil (STRIBILD), median (range), n = 8) came out at 1.03 h. The Tmax in series [3] (po, tmax, single 0.5 mg oral dose, background emtricitabine/rilpivirine/tenofovir disoproxil (COMPLERA), median (range), n = 8) is 1.03 h. Besides, in series [3] (po, tmax, single 0.5 mg oral dose, background ritonavir-boosted triple regimen, median (range), n = 8), the Tmax is 1.03 h. Moreover, the “riociguat exposure (AUC) compared with historical healthy volunteers” value in series [4] (administered with abacavir/dolutegravir/lamivudine) is listed as “increased by approximately threefold”. Further, the “riociguat exposure (AUC) compared with historical healthy volunteers” value in series [4] (administered with ritonavir-boosted triple regimen) is “slightly increased”. For the same compound, in series [4] (co-administered with efavirenz/emtricitabine/tenofovir disoproxil), the “riociguat exposure (AUC) compared with historical healthy volunteers” value is “similar”. Further, the “riociguat exposure (AUC) compared with historical healthy volunteers” value in [4] (co-administered with efavirenz/emtricitabine/tenofovir disoproxil, listed as Riociguat) is listed as “no apparent change”. Also, the “AEs considered related to riociguat” value in the series “Safety and tolerability” (headache and stomach cramps, all resolved by study end) was “Four AEs were considered related to riociguat in three participants”. Besides, in the series “Safety and tolerability” (setting [9]), the “AEs related to decreased blood pressure or hypotension” value is “No AEs related to decreased blood pressure or hypotension were reported”; the “changes in vital signs, electrocardiogram, or laboratory parameters” value is on record as “No clinically significant changes”; the “intensity of AEs” value is “mild or moderate”. The tolerability result in “Safety and tolerability” (single 0.5 mg dose, adults with HIV on stable background ART) was “well tolerated”. The “serious AEs, AEs leading to discontinuation, or deaths” value in “Safety and tolerability” (single 0.5 mg dose, adults with HIV, n = 41) is “no serious AEs, AEs leading to discontinuation, or deaths”. In addition, the participants with headache in “Safety and tolerability” (single 0.5 mg dose, adults with HIV, n = 41 (four participants)) came to 10%. Also, the “participants with a treatment-emergent AE” value in “Safety and tolerability” (single 0.5 mg dose, adults with HIV, n = 41 (ten participants)) came to 24%. In “Safety and tolerability” (single 0.5 mg dose, adults with HIV, n = 41 (two participants)), the participants with fatigue stood at 5%. Moreover, in “Safety and tolerability” (setting [10]), the “Any AE” value is 10 (24) n (%), the Diarrhea was 1 (2) n (%), the Dizziness is reported as 1 (2) n (%) and the Fatigue was 2 (5) n (%). Also, in “Safety and tolerability” (setting [10]), the Headache is 4 (10) n (%), the Lip swelling is recorded as 1 (2) n (%), the Oral paresthesia is 1 (2) n (%) and the Oropharyngeal pain is listed as 1 (2) n (%). In the series “Safety and tolerability” (setting [10]), the Pain was 1 (2) n (%), the Pyrexia is given as 1 (2) n (%), the Upper abdominal pain was 1 (2) n (%) and the Urethritis was 1 (2) n (%). Also, in “Safety and tolerability” (setting [11]), the “Any AE” value is recorded as 2 (25) n (%), the Diarrhea is 0 n (%), the Dizziness was 0 n (%) and the Fatigue was 1 (13) n (%). For the same compound, in “Safety and tolerability” (setting [11]), the Headache was 1 (13) n (%), the Lip swelling is 0 n (%), the Oral paresthesia is on record as 0 n (%) and the Oropharyngeal pain is given as 0 n (%). For the same compound, in the series “Safety and tolerability” (setting [11]), the Pain is on record as 0 n (%), the Pyrexia is 1 (13) n (%), the Upper abdominal pain is reported as 0 n (%) and the Urethritis was 0 n (%). Besides, in the series “Safety and tolerability” (setting [12]), the “Any AE” value was 1 (13) n (%), the Diarrhea is 0 n (%), the Dizziness is reported as 0 n (%) and the Fatigue is given as 0 n (%). Besides, in the series “Safety and tolerability” (setting [12]), the Headache is given as 0 n (%), the Lip swelling is given as 0 n (%), the Oral paresthesia is recorded as 1 (13) n (%) and the Oropharyngeal pain was 0 n (%). For the same compound, in the series “Safety and tolerability” (setting [12]), the Pain is recorded as 0 n (%), the Pyrexia is given as 0 n (%), the Upper abdominal pain was 0 n (%) and the Urethritis was 0 n (%). Further, in the series “Safety and tolerability” (setting [13]), the “Any AE” value is 2 (25) n (%), the Diarrhea is listed as 0 n (%), the Dizziness was 1 (13) n (%) and the Fatigue is 1 (13) n (%). Further, in “Safety and tolerability” (setting [13]), the Headache is 0 n (%), the Lip swelling is listed as 1 (13) n (%), the Oral paresthesia is 0 n (%) and the Oropharyngeal pain was 0 n (%). Also, in “Safety and tolerability” (setting [13]), the Pain is given as 0 n (%), the Pyrexia is recorded as 0 n (%), the Upper abdominal pain is recorded as 0 n (%) and the Urethritis is on record as 0 n (%). In the series “Safety and tolerability” (setting [14]), the “Any AE” value was 3 (38) n (%), the Diarrhea is on record as 0 n (%), the Dizziness is recorded as 0 n (%) and the Fatigue was 0 n (%). Moreover, in the series “Safety and tolerability” (setting [14]), the Headache is 1 (13) n (%), the Lip swelling is reported as 0 n (%), the Oral paresthesia is recorded as 0 n (%) and the Oropharyngeal pain was 1 (13) n (%). In addition, in the series “Safety and tolerability” (setting [14]), the Pain is 1 (13) n (%), the Pyrexia is 0 n (%), the Upper abdominal pain is reported as 0 n (%) and the Urethritis is listed as 1 (13) n (%). In “Safety and tolerability” (setting [15]), the “Any AE” value was 2 (22) n (%), the Diarrhea is 1 (11) n (%), the Dizziness is 0 n (%) and the Fatigue is 0 n (%). In addition, in “Safety and tolerability” (setting [15]), the Headache is on record as 2 (22) n (%), the Lip swelling is on record as 0 n (%), the Oral paresthesia is reported as 0 n (%) and the Oropharyngeal pain is recorded as 0 n (%). In the series “Safety and tolerability” (setting [15]), the Pain is reported as 0 n (%), the Pyrexia is listed as 0 n (%), the Upper abdominal pain is 1 (11) n (%) and the Urethritis was 0 n (%). For the same compound, in [5], the bioavailability is reported as above 90% and the “fraction of the dose eliminated by oxidative biotransformation” value is recorded as 27–71%. Further, the mean half-life entry in series [5] (healthy individuals) is on record as “approximately 7 h”. In series [5] (patients with PAH), the mean half-life result is listed as “approximately 12 h”. For the same compound, the “increase in mean AUC0-∞ compared with controls” value in series [6] was 2.5 fold.
For the compound `COc1ccccc1Oc1c(NS(=O)(=O)c2ccc(C(C)(C)C)cc2)nc(-c2ncccn2)nc1OCCO` [bosentan], the “plasma concentrations on co-administration” value in series [7] is “increased plasma concentrations”.
With `COC(=O)Nc1c(N)nc(-c2nn(Cc3ccccc3F)c3ncccc23)nc1N` [M1], the “biologic activity relative to riociguat” value in series [8] is “one-tenth to one-third”.
